According to publication PMC4324418 (ACS Chemical Neuroscience, 2014):

Legend:
rat M1 receptor = assay: Calcium mobilization, selectivity; assay type: cell-based
Outline: (§1)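 Cells were seeded at 15000/well in DMEM with 10% dialyzed FBS, 20 mM HEPES and 1 mM pyruvate, then cultured overnight at 37 °C/5% CO2. M2 and M4 lines were cotransfected with Gqi5. Cells were loaded with 1 μM Fluo-4AM (HBSS, 20 mM HEPES, 2.5 mM probenecid, pH 7.4) for 50 min at 37 °C. ACh was added 140 s after test compound. Calcium signal was expressed as % of the 10 μM ACh maximum.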

[1] = test system: 57 GPCRs, ion channels, and transporters; assay: Ricerca lead profiling screen, radioligand binding panel; conditions: 10 μM
human M1 receptor = assay: Calcium mobilization, selectivity; assay type: cell-based
Outline: as §1

wild-type mice [2] = assay: Contextual fear conditioning, four-shock, MK-801-induced deficit; assay type: in vivo, mouse
Outline: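 Subjects were wild-type and M4 KO mice, 8–11 weeks old, handled for 3 days and saline-injected 1 day before conditioning. Vehicle (10% Tween 80 in water, IP) or test compound (3–10 mg/kg IP) was given 30 min before saline or MK-801 (0.1–0.3 mg/kg IP). Mice entered the chamber 30 min later for a four-shock conditioning trial. Percent freezing was scored 24 h later, drug-free.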

[3] = Mouse brain homogenate binding; assay type: in vitro ADME
[4] = Biotransformation in cryopreserved rat hepatocytes; assay type: in vitro ADME; conditions: male, Sprague–Dawley rat (data not shown)
rat M3 receptor = assay: Calcium mobilization, selectivity; assay type: cell-based
Outline: as §1

cyno M4 = target: T1, cyno M4 (Macaca fascicularis, UniProt G7PQB4); assay: Calcium mobilization, potentiation of ACh EC20; assay type: cell-based, cynomolgus monkey; conditions: maximum response as % of the Emax of ACh
T1 sequence (G7PQB4 1-479): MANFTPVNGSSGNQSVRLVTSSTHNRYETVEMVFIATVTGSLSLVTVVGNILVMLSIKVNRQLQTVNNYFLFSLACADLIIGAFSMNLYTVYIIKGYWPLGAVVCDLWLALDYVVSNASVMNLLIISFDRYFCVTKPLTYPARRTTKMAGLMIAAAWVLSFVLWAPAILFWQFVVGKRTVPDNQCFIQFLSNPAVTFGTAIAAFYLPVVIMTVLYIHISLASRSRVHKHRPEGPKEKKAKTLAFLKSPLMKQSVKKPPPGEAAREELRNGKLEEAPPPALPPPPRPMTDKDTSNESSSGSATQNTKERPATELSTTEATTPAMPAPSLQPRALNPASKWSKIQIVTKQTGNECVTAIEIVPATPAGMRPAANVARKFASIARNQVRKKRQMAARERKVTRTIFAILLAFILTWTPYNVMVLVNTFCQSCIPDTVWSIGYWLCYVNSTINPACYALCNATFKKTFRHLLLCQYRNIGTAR
Outline: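 Receptor-expressing cells were plated at 15000 cells/well in DMEM with 10% dialyzed FBS, 20 mM HEPES and 1 mM pyruvate, and grown overnight at 37 °C/5% CO2. Test compound was added, then ACh at EC20 140 s later and at EC80 120 s later. Responses were normalized to 10 μM ACh maximum; ≥3 independent experiments.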

rat M4 receptor = target: T2, rat M4 receptor (Rattus norvegicus, UniProt P08485); assay type: cell-based; conditions: maximum response as % of the Emax of ACh
T2 sequence (P08485 1-478): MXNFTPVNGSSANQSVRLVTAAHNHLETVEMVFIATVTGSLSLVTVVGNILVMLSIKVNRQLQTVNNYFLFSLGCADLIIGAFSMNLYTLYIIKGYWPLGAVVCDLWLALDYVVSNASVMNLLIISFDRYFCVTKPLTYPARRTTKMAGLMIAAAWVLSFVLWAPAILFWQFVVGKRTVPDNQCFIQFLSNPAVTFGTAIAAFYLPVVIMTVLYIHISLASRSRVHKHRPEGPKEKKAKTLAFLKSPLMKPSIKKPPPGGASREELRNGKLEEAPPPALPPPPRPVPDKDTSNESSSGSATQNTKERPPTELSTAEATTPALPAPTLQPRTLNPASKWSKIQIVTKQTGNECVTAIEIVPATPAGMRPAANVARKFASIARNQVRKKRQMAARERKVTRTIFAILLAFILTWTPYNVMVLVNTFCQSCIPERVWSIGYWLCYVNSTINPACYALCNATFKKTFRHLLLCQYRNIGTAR

[5] = Pharmacokinetic and brain distribution studies in mice; conditions: for AUC(0-t) / Cmax / Tmax: male, C57BL/6, mouse, in vivo
rats = assay: Amphetamine-induced hyperlocomotion in rats; assay type: in vivo; conditions: rat, amphetamine 0.75 mg/kg SC
[6] = Amphetamine-induced hyperlocomotion in rats; assay type: in vivo; conditions: Sprague-Dawley, rat, brain, po
[7] = Mouse plasma protein binding; assay type: in vitro ADME
wild-type mice [8] = assay: Nociceptive response to increasing footshock current intensities; assay type: in vivo, mouse; conditions: 10 mg/kg IP
Outline: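 Mice received vehicle (10% Tween 80 in sterile water, IP) or test compound (10 mg/kg IP) and were placed in conditioning chambers 30 min later. Behavioural responses were scored over rising footshock currents, 0–0.5 mA in 0.05 mA steps. Groups had 6–10 animals. Data: mean ± SEM, one-way ANOVA with Bonferroni test.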

human M3 receptor = assay: Calcium mobilization, selectivity; assay type: cell-based
Outline: as §1

rat M2 receptor = assay: Calcium mobilization, selectivity; assay type: cell-based
Outline: as §1

SMILES: Cc1nnc2sc(C(=O)NCc3ccc(S(=O)(=O)C(F)(F)F)cc3)c(N)c2c1C [VU0467154, 5-amino-3,4-dimethyl-N-(4-((trifluoromethyl)sulfonyl)benzyl)thieno[2,3-c]pyridazine-6-carboxamide]
- potentiation of ACh response (calcium response) (rat M1 receptor): lack of a calcium response
- displacement of the radioligand ([1]; all targets included in this panel): ≤ 30%
- displacement of the radioligand ([1]; majority of targets): ≤ 20%
- potentiation of ACh response (calcium response) (human M1 receptor): lack of a calcium response
- effect on contextual fear conditioning (wild-type mice [2]; VU0467154 alone, four-shock): had no effect on contextual fear conditioning
- reversal of MK-801-induced deficits in the acquisition of contextual fear conditioning (wild-type mice [2]; pretreatment 3–10 mg/kg): dose-dependently reversed
- fraction unbound [3]: 0.014
- turnover in hepatocytes [4]: low turnover
- potentiation of ACh response (calcium response) (rat M3 receptor): lack of a calcium response
- %AChmax (cyno M4): 57%
- %AChmax (rat M4 receptor): 68%
- AUC(0-t) ([5]; ip, 3 mg/kg): 9.2 µM·h
- Cmax ([5]; ip, 3 mg/kg): 2000 nM
- Tmax ([5]; ip, 3 mg/kg): 1 h
- AUC(0-t) ([5]; ip, 10 mg/kg): 39 µM·h
- Cmax ([5]; ip, 10 mg/kg): 5600 nM
- Tmax ([5]; ip, 10 mg/kg): 0.5 h
- Tmax ([5]; ip, 30 mg/kg): 0.5 h
- AUC(0-t) ([5]; po, 10 mg/kg): 46 µM·h
- Cmax ([5]; po, 10 mg/kg): 7600 nM
- Tmax ([5]; po, 10 mg/kg): 1 h
- AUC(0-t) ([5]; po, 30 mg/kg): 66 µM·h
- Cmax ([5]; po, 30 mg/kg): 11000 nM
- Tmax ([5]; po, 30 mg/kg): 1 h
- brain AUC0–24h ([5]; mouse, IP 3 mg/kg, brain): 5.9 µM·h
- mean reversal of AHL (rats; PO 1 mg/kg): 21%
- mean reversal of AHL (rats; PO 3 mg/kg): 33%
- mean reversal of AHL (rats; PO 10 mg/kg): 46%
- mean reversal of AHL (rats; PO 30 mg/kg): 53%
- mean reversal of AHL (rats; PO 56.6 mg/kg): 42%
- concentration at 1.5 h ([6]; 3 mg/kg, mean Cbrain, PO 3 mg/kg, at 1.5 h postadministration): 750 nM
- concentration at 1.5 h ([6]; 3 mg/kg, mean Cbrain,u, PO 3 mg/kg, 1.5 h, in vitro rat fubrain 0.067): 50 nM
- concentration at 1.5 h ([6]; 10 mg/kg, mean Cbrain, PO 10 mg/kg, at 1.5 h postadministration): 1100 nM
- concentration at 1.5 h ([6]; 10 mg/kg, mean Cbrain,u, PO 10 mg/kg, 1.5 h, in vitro rat fubrain 0.067): 74 nM
- concentration at 1.5 h ([6]; 30 mg/kg, mean Cbrain,u, PO 30 mg/kg, 1.5 h, in vitro rat fubrain 0.067): 94 nM
- concentration at 1.5 h ([6]; 56.6 mg/kg, mean Cbrain,u, PO 56.6 mg/kg, 1.5 h, in vitro rat fubrain 0.067): 94 nM
- fraction unbound [7]: 0.022
- footshock threshold to elicit jumping (wild-type mice [8]): increased the threshold to elicit jumping
- twitching, flinching, and vocalizing responses to increasing foot shock intensities (wild-type mice [8]): did not alter
- potentiation of ACh response (calcium response) (human M3 receptor): lack of a calcium response
- potentiation of ACh response (calcium response) (rat M2 receptor): lack of a calcium response
